Each block holds one molecule with its values, some of them ahead of it.
Tests used:
MrgX1 [1] = target: T1, MrgX1 (Homo sapiens, UniProt Q96LB2); test: Ca2+ imaging assay on MrgX1-expressing HEK293 cells; type: cell-based
How it was run: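 Ca2+ imaging in HEK293 cells expressing MrgX1, read as relative fluorescence units. Test compound was titrated alone and with a submaximal BAM8-22 level (10 nM). EC50 came from dose-response curve fitting and was not determined when Emax was <50%. Emax is given as % of a reference analogue. Three repeat experiments, mean±SEM.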

[2] = test system: 68 GPCR's, ion channels and transporters; test: EuroFin's Lead Profiling Screen binding assay panel; conditions: 10 μM
[3] = Intrinsic clearance in rat hepatic microsomes; type: in vitro ADME
[4] = Intrinsic clearance in human hepatic microsomes; type: in vitro ADME
[5] = Plasma protein binding by equilibrium dialysis, human; type: in vitro ADME; conditions: free fraction
[6] = Plasma protein binding by equilibrium dialysis, rat; type: in vitro ADME; conditions: free fraction
MrgX1 [7] = target: T1, MrgX1; test: HTS triple addition screen for MrgX1 positive allosteric modulators; type: cell-based; conditions: read-out: MrgX1 EC50; HTS screen value; HEK293 cell line stably expressing MrgX1

T1 sequence (Q96LB2 whole entry): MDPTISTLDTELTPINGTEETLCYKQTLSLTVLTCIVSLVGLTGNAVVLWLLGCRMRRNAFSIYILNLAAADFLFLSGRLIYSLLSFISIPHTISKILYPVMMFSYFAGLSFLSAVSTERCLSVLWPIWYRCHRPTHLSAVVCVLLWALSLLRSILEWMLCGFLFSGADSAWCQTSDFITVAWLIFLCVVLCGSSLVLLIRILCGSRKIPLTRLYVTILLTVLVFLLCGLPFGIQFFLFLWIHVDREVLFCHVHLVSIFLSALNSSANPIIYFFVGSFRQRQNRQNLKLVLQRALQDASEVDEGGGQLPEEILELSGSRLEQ

Molecule: CCOc1ccccc1NC(=O)c1ccccc1NS(=O)(=O)C1CC1 [4l, 2-(cyclopropanesulfonamido)-N-(2-ethoxyphenyl)benzamide]
- Activation of MrgX1 (agonistic activity) (MrgX1 [1]; in the absence of BAM8-22): does not activate MrgX1
- Effect on the EMax of BAM8-22 (MrgX1 [1]; maximum concentration of BAM8-22 used): does not affect the EMax of BAM8-22
- Emax as % of standard compound (4i) (MrgX1 [1]; normalized to the positive control (4i, 100%)): 195 ± 8%
- EC50 (MrgX1 [1]; read-out: MrgX1 EC50, Table 3, alkylsulfonamides, in presence of BAM8-22): 190 ± 60 nM
- Inhibition of radio ligand binding >50% in panel of 68 targets [2]: did not inhibit 67 of the 68 targets
- Rat CLHEP, Microsome Predicted Hepatic Clearance [3]: 65.7 mL/min/kg
- Human CLHEP, Microsome Predicted Hepatic Clearance [4]: 15.7 mL/min/kg
- Human PPB, Percent Free Compound in Plasma [5]: 0.4%
- Rat PPB, Percent Free Compound in Plasma [6]: 1.7%

- EC50 (MrgX1 [7]): 96 nM
Molecule: CCOc1ccccc1NC(=O)c1ccccc1NS(C)(=O)=O [SID 4258711]

- EC50 (MrgX1 [7]): 329 nM
Molecule: CSc1ccccc1NC(=O)c1ccccc1N(C)S(C)(=O)=O [SID 4262381]

- EC50 (MrgX1 [1]; EC50 of BAM8-22 on MrgX1, with ML382): 2.9 nM
- EC50 (MrgX1 [1]; EC50 of BAM8-22 on MrgX1, without ML382): 18.7 nM
Molecule: H-VGRPEWWMDYQKRYG-OH [BAM8-22, reference compound]

From publication PMC4276534 (ChemMedChem, 2014)
